Screening data as filed in PubChem BioAssay.
A selection: hits, their analogues and other compounds. The true share with any hit is near 6.5%.
tolC growth inh = growth inhibitors of E. coli tolC mutant, primary screen, strain BW25113 ΔtolC::kan, 384-well | OD615 | growth inhibition, % at 10 µM (by protocol) | 65,000 compounds, 2.2% hits | AID 573, 2007;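 active means growth inhibition at or above a cutoff equal to the mean over every tested compound plus 3 SD, cut at about 60% in these data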;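 further: growth measured after 20 h incubation at 37 °C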
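Test system: tolC-deleted E. coli BW25113 | Medium: LB with kanamycin 50 µg/mL | Compound dosing: Single concentration, 10 µM final per compound | Schedule: 37 °C, 20 h exposure | Measured by: OD at 615 nm | Evaluation: Percent growth inhibition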
Pyk2 oligo antag = antagonists of Pyk2 self-association, primary screen, Q293 cells, FERM NanoBiT luminescence, HTS | 99,000 compounds, 0.83% hits | active compounds read low | Protein-tyrosine kinase 2-beta (Homo sapiens), Q14289 | z-score (the deposit names both 25 µM and 10 µM);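 active means Z-score of -3 or lower, scaled per plate to the spread of control and sample wells; inactive means z-score above -3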;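 further: negative z-score means lost luminescence so less FERM oligomerization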
Target sequence (Q14289 whole entry, looked up): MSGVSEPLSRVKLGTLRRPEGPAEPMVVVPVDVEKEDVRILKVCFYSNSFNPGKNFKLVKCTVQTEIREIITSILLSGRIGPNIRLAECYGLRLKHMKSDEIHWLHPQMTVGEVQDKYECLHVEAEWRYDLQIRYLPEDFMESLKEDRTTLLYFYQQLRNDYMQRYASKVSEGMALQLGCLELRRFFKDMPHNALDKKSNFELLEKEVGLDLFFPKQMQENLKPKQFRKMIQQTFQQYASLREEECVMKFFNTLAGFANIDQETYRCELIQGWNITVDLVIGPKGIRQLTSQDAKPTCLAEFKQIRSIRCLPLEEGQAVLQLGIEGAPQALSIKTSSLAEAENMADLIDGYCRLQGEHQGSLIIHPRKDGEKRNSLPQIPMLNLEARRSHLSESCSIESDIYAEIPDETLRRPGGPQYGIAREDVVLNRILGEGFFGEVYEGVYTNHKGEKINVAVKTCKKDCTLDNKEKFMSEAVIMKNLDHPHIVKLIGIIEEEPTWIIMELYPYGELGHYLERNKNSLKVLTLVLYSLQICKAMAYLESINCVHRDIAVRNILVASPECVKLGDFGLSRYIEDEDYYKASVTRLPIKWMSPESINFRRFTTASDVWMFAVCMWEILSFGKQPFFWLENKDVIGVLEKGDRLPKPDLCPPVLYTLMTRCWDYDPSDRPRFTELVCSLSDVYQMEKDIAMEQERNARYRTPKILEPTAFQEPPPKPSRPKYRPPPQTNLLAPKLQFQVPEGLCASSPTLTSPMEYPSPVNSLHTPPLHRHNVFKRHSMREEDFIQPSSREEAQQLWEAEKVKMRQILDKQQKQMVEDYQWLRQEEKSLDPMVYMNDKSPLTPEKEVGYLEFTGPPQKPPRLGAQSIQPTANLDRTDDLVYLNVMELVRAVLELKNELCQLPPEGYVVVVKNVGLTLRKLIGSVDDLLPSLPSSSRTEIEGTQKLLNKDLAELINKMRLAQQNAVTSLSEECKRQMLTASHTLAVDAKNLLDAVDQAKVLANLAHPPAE
Candida biofilm = clotrimazole potentiators killing Candida biofilms, primary screen, with clotrimazole, Alamar Blue; C. albicans biofilm + clotrimazole; inhibition, % at 6 µM; 85,000 compounds, 0.14% hits; AID 834, 2007;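 active means inhibition above 20%; inactive means inhibition below 20%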;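 further: preformed 24 hr biofilms exposed to compound for 48 hr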
PostGolgi yeast = phenotypic screen on post-Golgi transport, primary screen. post-Golgi transport phenotypic cell assay. inhibition, % at 10 µM. 98,000 compounds, 0.9% hits;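 further: yeast cells grown in 1536-well plates; yeast grown about 18 h at 30C before absorbance read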
PostGolgi ctrl = growth inhibition of yeast control strain, primary screen, counter-screen for post-Golgi transport modulator project; efflux-deficient yeast background strain, growth absorbance A615, 16 h; inhibition, % at 10 µM; 98,000 compounds, 5% hits; AID 738, 2007
E coli WT exp = growth inhibitors of wild-type E. coli, primary screen, strain BW25113, expanded library, OD600; OD600 absorbance; growth inhibition, % at 100 µM; 98,000 compounds, 0.15% hits; AID 710, 2007;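 active means growth inhibition above about 50% at one test dose, limit read from the data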;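 further: growth measured after 20 h incubation at 37 °C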
Hits are given with their value; . = inactive; / = no result shown. Unless noted, no stated cut-off is given here; in the data, active means inhibition above about 30%; inactive means the rest.

SMILES | tolC growth inh | Pyk2 oligo antag | Candida biofilm | PostGolgi yeast | PostGolgi ctrl | E coli WT exp
COc1cccc(-c2nnc3sc(-c4ccco4)nn23)c1 | . | . | . | . | . | .
O=C(Cn1c(C(=O)NCc2ccco2)cc2sccc21)c1ccccc1 | 65 | . | . | . | 44 | .
CCn1cc(C(=O)NCCc2ccccc2)c(=O)c2cc(F)c(N3CCN(C)CC3)cc21 | . | . | . | . | . | .
N=c1c2c(-c3ccccc3)c(-c3ccccc3)n(Cc3ccccc3)c2ncn1CCO | / | . | . | . | . | .
COC(=O)CN1C(=S)N(Cc2ccccc2)C(=O)C1CC(=O)Nc1ccc(Br)cc1 (stereo not drawn) | / | . | / | . | 79 | .
CN(C)CCCNC(=O)c1ccc(-c2nc(-c3ccc(Cl)cc3)cs2)cc1 | / | . | / | . | 38 | .
c1ccc(-c2oc3ncnc(NCCN4CCOCC4)c3c2-c2ccccc2)cc1 | 65 | . | . | . | 92 | .
Cc1ccc(C2C(C#N)=C(N)SC(N)=C2C#N)c(C)c1 | . | . | . | . | . | .
O=C(C[n+]1cc2ccccc2c2ccccc21)c1ccccc1 | / | . | / | . | 33 | .
CCOC(=O)c1c(C)nc2sc(C(=O)Nc3ccccc3)c(N)c2c1-c1ccc(OC)cc1 | / | . | / | . | . | .
Cc1cccc(N(CC(O)CON=C2c3ccccc3-c3ccccc32)S(C)(=O)=O)c1 (stereo not drawn) | / | . | . | . | 41 | .
COc1ccc(-c2nn(C)c(=O)c3ccccc23)cc1CNS(C)(=O)=O | . | . | . | . | 41.6 | .
Cc1noc(C)c1C(=O)OCC(=O)Nc1cc(Cl)ccc1Oc1ccccc1 | / | . | . | . | 38 | .
CCCC(C)NC(=O)c1cc(Cl)ccc1OC (stereo not drawn) | / | . | . | . | . | .
CCN(CC)c1ccc(/C=C(/C#N)c2nc3ccc(C)cc3[nH]2)c(OC(C)C)c1 | / | -3.06 | / | . | . | .
COc1ccc(-c2nnc(N3CCCCC3)c3ccccc23)cc1 | / | . | / | . | . | .
COc1cc(-c2c(C#N)c(N)nc3c2c(C)nn3-c2ccc(C)c(C)c2)cc(OC)c1OC | . | -3.4 | . | . | . | .
Cc1cc(C)c(S(C)(=O)=O)c(Sc2ccc(Cl)cc2)n1 | / | . | / | . | 31 | .
N#C/C(=N\Nc1ccc(Cl)cc1)C(=O)c1ccccc1 | / | . | / | . | 79 | .
O=C(c1nn(Cc2ccccc2)c(=O)c2ccccc12)N1CCc2ccccc2C1 | / | . | . | . | 57 | .
COCCn1c(SCc2csc(-c3ccccc3)n2)nc2ccccc21 | . | . | . | . | 30 | .
O=C(Nc1ccc(Cl)cc1)OCCn1nnnc1C(c1ccccc1Cl)N1CCOCC1 (stereo not drawn) | / | . | . | . | . | .
COc1ccccc1C1(CC(=O)Nc2nccs2)CCOC(C(C)C)C1 (stereo not drawn) | / | . | / | . | . | .
COc1cc(-c2nn3c(Cc4ccccc4)nnc3s2)cc(OC)c1OC | . | . | . | . | 42.5 | .
CCn1cc(C(=O)O)c(=O)c2cc(F)c(N3CCNCC3)cc21 | . | / | 21.9 | / | / | /
SMILES | tolC growth inh | Pyk2 oligo antag | Candida biofilm | PostGolgi yeast | PostGolgi ctrl | E coli WT exp
Cc1cc(C)nc(N(C#N)Cc2ccc(Br)cc2)n1 | . | -3.1 | / | . | . | .
Oc1ccccc1CNn1cnnc1 | . | . | . | . | . | .
CCOc1cccc(-c2nn3c(-c4ccco4)nnc3s2)c1 | . | . | . | . | 42.6 | .
COc1cc(CNc2ccccc2SC)cc(OC)c1OC | / | . | . | . | . | .
CNCC(O)Cn1c(C(F)(F)F)nc2ccccc21 (stereo not drawn) | / | . | . | / | / | /
Fc1cccc(CO/N=C/c2c(-c3ccccc3)nc3ccc(Cl)cn23)c1 | / | . | / | . | . | .
Cc1sc2nc(C(C)C)nc(SCC(=O)NCc3ccco3)c2c1C | . | . | . | . | 39.9 | .
Cc1cc(/C=C(\C#N)c2nc3ccccc3[nH]2)c(C)n1C | / | . | / | / | / | /
COc1ccc(N2C(=O)CCC2(C#N)c2ccc(Br)cc2)cc1 (stereo not drawn) | / | . | . | . | . | .
CCCn1c(NC(=O)c2ccc(C)cc2)nc2ccccc21 | . | . | . | . | . | .
CC1CCCCN1C(=O)CSc1nc(C2CC2)nc2c1cnn2-c1ccccc1 (stereo not drawn) | 67 | . | / | . | . | .
Cc1ccc(CSCC(=O)N2CCOCC2)cc1 | / | . | . | . | . | .
CCC(=O)N1CCN(c2ccc(Cl)cc2NC(=O)c2ccc3c(c2)OCCO3)CC1 | . | . | . | . | 47 | .
O=c1c2[nH]c3ccc(Br)cc3c2ncn1CCCn1ccnc1 | . | . | / | 33.3 | . | .
CCCN(CCC)c1nc(NC2CCN(C(=O)OCC)CC2)nc(OC)n1 | 81 | . | . | . | . | .
CCOC(=O)c1c(-c2ccccc2)nc2cc(C)ccn12 | / | . | / | . | . | .
Clc1ccc(CSc2nnc(-c3c[nH]c4ccccc34)o2)cc1 | / | . | . | . | . | .
CCn1cc(C(=O)O)c(=O)c2cc(F)c(N3CCN(C(=O)Nc4ccccc4)CC3)cc21 | 100.0 | . | . | . | . | 94.0
c1coc(CNc2nc(N3CCCCC3)nc3ccccc23)c1 | 71 | . | . | 40 | . | .
Cc1ccc(-c2cc(-c3cccc(F)c3)n[nH]2)c(O)c1 | . | . | . | . | 43 | .
COc1cc(-c2noc(CCCC(=O)NCc3ccccc3)n2)cc(OC)c1OC | / | . | . | . | . | .
CCN(CC)C(=O)CSc1nc2c(sc(=S)n2-c2ccccc2)c(=O)n1Cc1ccco1 | / | . | . | . | . | .
O=C(CN1CCN(C(=O)c2c(F)cccc2F)CC1)Nc1ccccc1F | . | . | . | . | . | .
O=C(Nc1nc2c(Cl)ccc(Cl)c2s1)c1ccco1 | . | / | . | . | . | .
CCn1cc(C(=O)N[C@H](C)c2ccccc2)c(=O)c2cc(F)c(N3CCN(C)CC3)cc21 | / | . | . | . | . | .
SMILES | tolC growth inh | Pyk2 oligo antag | Candida biofilm | PostGolgi yeast | PostGolgi ctrl | E coli WT exp
CCCNC(=O)c1ccc2c(c1)C1C3CCC(C3)C1C(c1ccccc1)N2 (stereo not drawn) | / | . | / | . | 36 | .
O=C(NCCc1csc(-c2cccnc2)n1)c1cccs1 | . | / | . | . | . | .
Clc1ccc(Cn2ncc3c(N4CCCC4)ncnc32)cc1 | . | . | . | . | . | .
CCCCc1c(O)c2ccccc2[nH]c1=O | . | . | . | . | 43.4 | .
COc1ccc(-c2cc(N)n(S(=O)(=O)c3c(F)c(F)c(F)c(F)c3F)n2)cc1OC | . | . | . | 104 | 68 | .
COc1cc2c(C)nc(C)c(C#N)c2cc1OC | . | . | . | . | . | .
COCC(=O)Nc1ccc(C)c(Cl)c1 | . | . | . | . | . | .
